Values belong to the compound of their own block, whether it stands above or below them.
Columns and labels:
[1] = biological target: T1, human FFA4 (Homo sapiens, UniProt Q5NUL3); experiment: FLIPR calcium flux assay in CHO-FFA4 cells; format: cell-based; conditions: acetylshikonin 100 μM, TUG891 15 μM
T1 sequence (Q5NUL3 1-361): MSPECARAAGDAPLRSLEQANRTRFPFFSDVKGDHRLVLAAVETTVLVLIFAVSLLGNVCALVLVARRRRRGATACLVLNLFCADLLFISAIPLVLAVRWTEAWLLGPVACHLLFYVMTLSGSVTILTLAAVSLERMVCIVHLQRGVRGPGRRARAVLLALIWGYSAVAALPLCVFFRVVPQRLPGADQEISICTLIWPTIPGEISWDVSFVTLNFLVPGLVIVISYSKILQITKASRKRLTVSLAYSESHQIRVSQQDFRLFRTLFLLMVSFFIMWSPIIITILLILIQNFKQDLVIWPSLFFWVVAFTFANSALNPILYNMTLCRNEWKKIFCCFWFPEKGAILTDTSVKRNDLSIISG

[2] = biological target: T2, human FFA1 (Homo sapiens, UniProt O14842); experiment: DMR agonist assay in CHO-FFA1 cells; format: cell-based; conditions: for EC50: CHO-FFA1 cell, EC50, NPs-derived FFA4 agonists
T2 sequence (O14842 whole entry): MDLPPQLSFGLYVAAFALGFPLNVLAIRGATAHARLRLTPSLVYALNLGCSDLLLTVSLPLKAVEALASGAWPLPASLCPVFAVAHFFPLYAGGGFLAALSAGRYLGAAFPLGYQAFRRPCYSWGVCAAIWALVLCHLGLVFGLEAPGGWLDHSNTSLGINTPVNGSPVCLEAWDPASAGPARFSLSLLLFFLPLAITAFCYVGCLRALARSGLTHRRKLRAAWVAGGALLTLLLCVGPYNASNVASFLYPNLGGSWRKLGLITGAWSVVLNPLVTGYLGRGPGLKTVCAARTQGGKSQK

[3] = system: HT29 cells; experiment: DMR agonist assay in HT29 cells; format: cell-based, Human; conditions: for EC50: Homo sapiens, HT-29, read-out: HT29 cell, EC50, NPs-derived FFA4 agonists, DMR, HT29 cells
[4] = biological target: T1, human FFA4; experiment: DMR agonist assay in CHO-FFA4 cells; format: cell-based; conditions: for EC50: CHO-FFA4 cell, EC50, NPs-derived FFA4 agonists, DMR, CHO-FFA4 cells; for Selectivity between FFA4 and FFA1: comparison of DMR activity in CHO-FFA4 and CHO-FFA1 cells; for DMR response relative to the TUG891-induced response: screening of 140 natural compounds in CHO-FFA4 cells, of the TUG891-induced response (∼80 pm); for DMR response in CHO-FFA4 cells: 100 μM ALA, 12.5 μM GW9508, 10 μM TAK875 (Fig. 2A)
[5] = biological target: T2, human FFA1; experiment: DMR desensitization assay in CHO-FFA1 cells; format: cell-based; conditions: CHO-FFA1 cell Desensitization IC50, IC50 to desensitize the DMR of 1 μM GW9508 in CHO-FFA1 cells
[6] = system: CHO-K1 cells; experiment: DMR agonist assay in parental CHO-K1 cells; format: cell-based, Chinese hamster
How it was run: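 Parental CHO-K1 cells were grown in Ham's F12K with 10% FBS, then seeded on biosensor microplates overnight to a confluent monolayer. Cells were washed twice and held 1–2 h in HBSS, 10 mM HEPES, pH 7.2, 0.1% BSA. After a 2 min baseline, the test compound, diluted in the same buffer, was added. Label-free DMR was recorded for 1 h.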

[7] = system: HT29 cells; experiment: DMR desensitization assay in HT29 cells; format: cell-based; conditions: Homo sapiens, HT-29, read-out: HT 29 cell Desensitization IC50
[8] = biological target: T1, human FFA4; experiment: DMR desensitization assay in CHO-FFA4 cells; format: cell-based
[9] = system: FFA4; conditions: read-out: EC50 as natural FFA4 agonist; literature retrieval; cited from earlier work

Ca2+ response in CHO-FFA4 cells [1]: produced a Ca^2+ response | EC50 [2]: 6.17 ± 2.81 µM | EC50 [3]: 2.82 ± 0.39 µM | EC50 [4]: 10.2 ± 2.95 µM | Selectivity between FFA4 and FFA1 [4]: non-selective | DMR response relative to the TUG891-induced response [4]: greater than 30%
SMILES: CC(=O)O[C@H](CC=C(C)C)C1=CC(=O)c2c(O)ccc(O)c2C1=O [Acetylshikonin, acetylshikonin]

EC50 [2]: > 100 µM | EC50 [3]: ~39 µM | EC50 [4]: 38.2 ± 5.02 µM | Selectivity between FFA4 and FFA1 [4]: selectivity on FFA4 | DMR response relative to the TUG891-induced response [4]: greater than 30%
SMILES: Cc1cc(O)c2c(c1)C(=O)c1cc(O)cc(O)c1C2=O [Emodin, emodin]

Agonist efficacy in CHO-FFA1 cells compared with ALA [2]: partial agonism | DMR response in CHO-FFA4 cells [4]: minor response
SMILES: O=C(O)CCc1ccc(NCc2cccc(Oc3ccccc3)c2)cc1 [GW9508]
IC50 [5]: 0.14 ± 0.01 µM | DMR response in parental CHO-K1 cells [6]: negligible DMR response | IC50 [7]: 12 ± 2.12 µM

DMR response in CHO-FFA4 cells [4]: did not induce any response
SMILES: Cc1cc(OCCCS(C)(=O)=O)cc(C)c1-c1cccc(COc2ccc3c(c2)OC[C@H]3CC(=O)O)c1 [TAK875]
DMR response in HT29 cells ([3]; TAK875 at 10 μM, MEDICA16): did not induce an observable signal | DMR response in parental CHO-K1 cells [6]: negligible DMR response | IC50 [7]: > 20 µM | IC50 [8]: > 20 µM

SMILES: Cc1ccc(-c2ccc(F)cc2COc2ccc(CCC(=O)O)cc2)cc1 [TUG891]
DMR response in parental CHO-K1 cells [6]: neither GSK137647A (Fig. 2F) nor TUG891 (data not shown) produced detectable DMR events | IC50 [7]: 0.48 ± 0.12 µM

SMILES: CC(C)=CCC/C(C)=C/CC/C(C)=C/Cc1c(O)cc(C)c(C(=O)O)c1O [grifolic acid]
EC50 [9]: > 30 µM

SMILES: CCCCCCCCCCCCCC[C@@H](O)[C@@H](O)[C@@H](N)CO [phytosphingosine]
EC50 [9]: 33.4 µM

Reference: publication PMC9064241 (RSC Advances, 2019)
